Measured values: ChEMBL document CHEMBL1150419, “Structure-activity relationships of a peptide inhibitor of the human FcRn:human IgG interaction” (Bioorg Med Chem, 2008)

Tests used:
[1] = target: T1, IgG receptor FcRn large subunit p51 (Homo sapiens, UniProt P55899); test: Binding affinity to human FcRn at pH 6 by surface plasmon resonance assay
Method in brief: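 Soluble human FcRn coupled to the dextran surface of a CM5 chip; peptide dilutions flowed over the chip. The equilibrium response at each dilution was plotted against concentration and fitted to a steady-state affinity model to give Kd.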

[2] = target: T1, IgG receptor FcRn large subunit p51; test: Inhibition of human IgG binding to soluble human FcRn by ELISA
Method in brief: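 Biotinylated soluble human FcRn immobilized on neutravidin plates, incubated with hIgG (3 nM, constant) and peptide at varying concentrations for 2 h at 37 °C. After washing, bound hIgG detected with peroxidase-conjugated hIgG-specific Fab fragments.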

T1 sequence (P55899 whole entry): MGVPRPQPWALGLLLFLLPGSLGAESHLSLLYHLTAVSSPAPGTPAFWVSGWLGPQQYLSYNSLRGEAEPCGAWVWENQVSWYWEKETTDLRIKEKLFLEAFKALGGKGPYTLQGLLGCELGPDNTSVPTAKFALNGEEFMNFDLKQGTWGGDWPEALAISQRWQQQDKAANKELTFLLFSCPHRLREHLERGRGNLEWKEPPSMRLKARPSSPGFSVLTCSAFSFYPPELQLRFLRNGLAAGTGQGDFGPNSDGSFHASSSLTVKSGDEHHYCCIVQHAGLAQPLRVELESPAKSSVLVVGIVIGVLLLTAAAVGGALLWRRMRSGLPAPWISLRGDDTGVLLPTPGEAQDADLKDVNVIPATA

| Compound | Kd [1] | IC50 [2] |
| --- | --- | --- |
| CC(C)C[C@H](NC(=O)CNC(=O)CNC(=O)[C@@H]1Cc2ccccc2CN1C(=O)[C@H](Cc1cnc[nH]1)NC(=O)CNC(=O)[C@@H](NC(=O)[C@@H](NC(=O)[C@H](Cc1ccccc1)NC(=O)[C@H](CCCNC(=N)N)NC(=O)[C@@H](N)CCC(N)=O)C(C)(C)S)[C@@H](C)O)C(=O)N[C@@H](Cc1ccc(O)cc1)C(=O)N1CCC[C@H]1C(=O)N[C@@H](CS)C(=O)N[C@@H](CC(N)=O)C(=O)NCC(=O)N1CCC[C@H]1C(=O)O | > 250 µM | > 125 µM |
| CC(C)C[C@H](NC(=O)CNC(=O)CNC(=O)[C@H](Cc1ccc2ccccc2c1)NC(=O)[C@H](Cc1cnc[nH]1)NC(=O)CNC(=O)[C@@H](NC(=O)[C@@H](NC(=O)[C@H](Cc1ccccc1)NC(=O)[C@H](CCCN=C(N)N)NC(=O)[C@@H](N)CCC(N)=O)C(C)(C)S)[C@@H](C)O)C(=O)N[C@@H](Cc1ccc(O)cc1)C(=O)N1CCC[C@H]1C(=O)N[C@@H](CS)C(=O)N[C@@H](CC(N)=O)C(=O)NCC(=O)N1CCC[C@H]1C(=O)O | 11 µM | 90 µM |
| CC(C)C[C@H](NC(=O)C(C)(C)NC(=O)CNC(=O)[C@H](Cc1ccccc1)NC(=O)[C@H](Cc1cnc[nH]1)NC(=O)CNC(=O)[C@@H](NC(=O)[C@@H](NC(=O)[C@H](Cc1ccccc1)NC(=O)[C@H](CCCNC(=N)N)NC(=O)[C@@H](N)CCC(N)=O)C(C)(C)S)[C@@H](C)O)C(=O)N[C@@H](Cc1ccc(O)cc1)C(=O)N1CCC[C@H]1C(=O)N[C@@H](CS)C(=O)N[C@@H](CC(N)=O)C(=O)NCC(=O)N1CCC[C@H]1C(=O)O | 0.48 µM | 2.4 µM |
| CC(C)C[C@H](NC(=O)CNC(=O)CNC(=O)[C@H](Cc1cccnc1)NC(=O)[C@H](Cc1cnc[nH]1)NC(=O)CNC(=O)[C@@H](NC(=O)[C@@H](NC(=O)[C@H](Cc1ccccc1)NC(=O)[C@H](CCCN=C(N)N)NC(=O)[C@@H](N)CCC(N)=O)C(C)(C)S)[C@@H](C)O)C(=O)N[C@@H](Cc1ccc(O)cc1)C(=O)N1CCC[C@H]1C(=O)N[C@@H](CS)C(=O)N[C@@H](CC(N)=O)C(=O)NCC(=O)N1CCC[C@H]1C(=O)O | 19 µM | 60 µM |
| CC(C)C[C@H](NC(=O)[C@@H](CCCN=C(N)N)NC(=O)CNC(=O)[C@H](Cc1ccccc1)NC(=O)[C@H](Cc1cnc[nH]1)NC(=O)CNC(=O)[C@@H](NC(=O)[C@@H](NC(=O)[C@H](Cc1ccccc1)NC(=O)[C@H](CCCN=C(N)N)NC(=O)[C@@H](N)CCC(N)=O)C(C)(C)S)[C@@H](C)O)C(=O)N[C@@H](Cc1ccc(O)cc1)C(=O)N1CCC[C@H]1C(=O)N[C@@H](CS)C(=O)N[C@@H](CC(N)=O)C(=O)NCC(=O)N1CCC[C@H]1C(=O)O | 0.83 µM | 8.1 µM |
| CC(C)C[C@H](NC(=O)[C@@H](C)NC(=O)CNC(=O)[C@H](Cc1ccccc1)NC(=O)[C@H](Cc1cnc[nH]1)NC(=O)CNC(=O)[C@@H](NC(=O)[C@@H](NC(=O)[C@H](Cc1ccccc1)NC(=O)[C@H](CCCN=C(N)N)NC(=O)[C@@H](N)CCC(N)=O)C(C)(C)S)[C@@H](C)O)C(=O)N[C@@H](Cc1ccc(O)cc1)C(=O)N1CCC[C@H]1C(=O)N[C@@H](CS)C(=O)N[C@@H](CC(N)=O)C(=O)NCC(=O)N1CCC[C@H]1C(=O)O | 0.48 µM | 2 µM |
| Cc1cccc(C[C@H](NC(=O)[C@H](Cc2cnc[nH]2)NC(=O)CNC(=O)[C@@H](NC(=O)[C@@H](NC(=O)[C@H](Cc2ccccc2)NC(=O)[C@H](CCCN=C(N)N)NC(=O)[C@@H](N)CCC(N)=O)C(C)(C)S)[C@@H](C)O)C(=O)NCC(=O)NCC(=O)N[C@@H](CC(C)C)C(=O)N[C@@H](Cc2ccc(O)cc2)C(=O)N2CCC[C@H]2C(=O)N[C@@H](CS)C(=O)N[C@@H](CC(N)=O)C(=O)NCC(=O)N2CCC[C@H]2C(=O)O)c1 | 0.67 µM | 4.1 µM |
| CC(C)C[C@H](NC(=O)CNC(=O)CNC(=O)[C@H](Cc1cccc(Cl)c1)NC(=O)[C@H](Cc1cnc[nH]1)NC(=O)CNC(=O)[C@@H](NC(=O)[C@@H](NC(=O)[C@H](Cc1ccccc1)NC(=O)[C@H](CCCNC(=N)N)NC(=O)[C@@H](N)CCC(N)=O)C(C)(C)S)[C@@H](C)O)C(=O)N[C@@H](Cc1ccc(O)cc1)C(=O)N1CCC[C@H]1C(=O)N[C@@H](CS)C(=O)O | 230 µM | 3.7 µM |
| Cc1ccccc1C[C@H](NC(=O)[C@H](Cc1cnc[nH]1)NC(=O)CNC(=O)[C@@H](NC(=O)[C@@H](NC(=O)[C@H](Cc1ccccc1)NC(=O)[C@H](CCCNC(=N)N)NC(=O)[C@@H](N)CCC(N)=O)C(C)(C)S)[C@@H](C)O)C(=O)NCC(=O)NCC(=O)N[C@@H](CC(C)C)C(=O)N[C@@H](Cc1ccc(O)cc1)C(=O)N1CCC[C@H]1C(=O)N[C@@H](CS)C(=O)N[C@@H](CC(N)=O)C(=O)NCC(=O)N1CCC[C@H]1C(=O)O | 0.2 µM | 1 µM |
| CC(C)C[C@H](NC(=O)CNC(=O)CNC(=O)[C@H](CCc1ccccc1)NC(=O)[C@H](Cc1cnc[nH]1)NC(=O)CNC(=O)[C@@H](NC(=O)[C@@H](NC(=O)[C@H](Cc1ccccc1)NC(=O)[C@H](CCCNC(=N)N)NC(=O)[C@@H](N)CCC(N)=O)C(C)(C)S)[C@@H](C)O)C(=O)N[C@@H](Cc1ccc(O)cc1)C(=O)N1CCC[C@H]1C(=O)N[C@@H](CS)C(=O)N[C@@H](CC(N)=O)C(=O)NCC(=O)N1CCC[C@H]1C(=O)O | 7.8 µM | 80 µM |
| CC(C)C[C@H](NC(=O)CNC(=O)C(C)(C)NC(=O)[C@H](Cc1ccccc1)NC(=O)[C@H](Cc1cnc[nH]1)NC(=O)CNC(=O)[C@@H](NC(=O)[C@@H](NC(=O)[C@H](Cc1ccccc1)NC(=O)[C@H](CCCNC(=N)N)NC(=O)[C@@H](N)CCC(N)=O)C(C)(C)S)[C@@H](C)O)C(=O)N[C@@H](Cc1ccc(O)cc1)C(=O)N1CCC[C@H]1C(=O)N[C@@H](CS)C(=O)N[C@@H](CC(N)=O)C(=O)NCC(=O)N1CCC[C@H]1C(=O)O | 5.2 µM | 17 µM |
| CC(C)C[C@H](NC(=O)CNC(=O)CNC(=O)[C@@H](NC(=O)[C@H](Cc1cnc[nH]1)NC(=O)CNC(=O)[C@@H](NC(=O)[C@@H](NC(=O)[C@H](Cc1ccccc1)NC(=O)[C@H](CCCN=C(N)N)NC(=O)[C@@H](N)CCC(N)=O)C(C)(C)S)[C@@H](C)O)c1ccccc1)C(=O)N[C@@H](Cc1ccc(O)cc1)C(=O)N1CCC[C@H]1C(=O)N[C@@H](CS)C(=O)N[C@@H](CC(N)=O)C(=O)NCC(=O)N1CCC[C@H]1C(=O)O | > 250 µM | > 125 µM |
| CC(C)C[C@H](NC(=O)CNC(=O)[C@@H](Cc1ccccc1)NC(=O)[C@H](Cc1ccccc1)NC(=O)[C@H](Cc1cnc[nH]1)NC(=O)CNC(=O)[C@@H](NC(=O)[C@@H](NC(=O)[C@H](Cc1ccccc1)NC(=O)[C@H](CCCNC(=N)N)NC(=O)[C@@H](N)CCC(N)=O)C(C)(C)S)[C@@H](C)O)C(=O)N[C@@H](Cc1ccc(O)cc1)C(=O)N1CCC[C@H]1C(=O)N[C@@H](CS)C(=O)N[C@@H](CC(N)=O)C(=O)NCC(=O)N1CCC[C@H]1C(=O)O | 0.51 µM | 2.8 µM |
| CC(C)C[C@H](NC(=O)[C@H]1CCCN1C(=O)[C@@H](Cc1ccccc1)NC(=O)[C@H](Cc1ccccc1)NC(=O)[C@H](Cc1cnc[nH]1)NC(=O)CNC(=O)[C@@H](NC(=O)[C@@H](NC(=O)[C@H](Cc1ccccc1)NC(=O)[C@H](CCCN=C(N)N)NC(=O)[C@@H](N)CCC(N)=O)C(C)(C)S)[C@@H](C)O)C(=O)N[C@@H](Cc1ccc(O)cc1)C(=O)N1CCC[C@H]1C(=O)N[C@@H](CS)C(=O)N[C@@H](CC(N)=O)C(=O)NCC(=O)N1CCC[C@H]1C(=O)O | 0.72 µM | 5.9 µM |
